From ChEMBL document CHEMBL1146776, “Identification and optimization of novel partial agonists of neuromedin B receptor using parallel synthesis” (Bioorg Med Chem Lett, 2004)

target: T1, Neuromedin-B receptor (Homo sapiens, UniProt P28336); experiment: Agonistic activity was determined against human Neuromedin B receptor transfected in HEK293 cells as accumulation levels of inositol phosphate; assay type: functional, cell-based; conditions: not given
Summary of the method: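 hNMBR-transfected HEK293 cells (2.5 · 10⁴) labelled overnight at 37 °C in high-glucose DMEM with 25 mM Hepes, 10% dialyzed FBS and myo-[³H]inositol. Compounds added in inositol-free DMEM with 0.3% BSA and 10 mM LiCl, 60 min, 37 °C. Lysis in 20 mM formic acid, 2 h, 4 °C. Inositol phosphates captured on SPA beads and counted next day.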

T1 sequence (P28336 whole entry): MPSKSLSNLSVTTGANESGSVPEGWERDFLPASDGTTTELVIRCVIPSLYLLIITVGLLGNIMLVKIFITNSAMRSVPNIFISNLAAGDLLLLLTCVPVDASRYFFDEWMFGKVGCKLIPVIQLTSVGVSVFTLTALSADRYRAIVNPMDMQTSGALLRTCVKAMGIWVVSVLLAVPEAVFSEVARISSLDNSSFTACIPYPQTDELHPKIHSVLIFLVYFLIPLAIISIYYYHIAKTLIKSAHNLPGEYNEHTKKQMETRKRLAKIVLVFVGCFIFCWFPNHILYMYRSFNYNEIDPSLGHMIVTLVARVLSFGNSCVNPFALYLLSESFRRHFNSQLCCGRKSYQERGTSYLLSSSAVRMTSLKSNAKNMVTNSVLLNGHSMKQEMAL

Row | Compound | EC50 [nM]
1 | CC(C)c1cccc(C(C)C)c1NC(=O)NC1(C(=O)NCC2(c3ccccn3)CCCCC2)CCc2[nH]c3ccccc3c2C1 (stereo not given) | 603
2 | COc1cccc2[nH]c3c(c12)CC(NC(=O)Nc1c(C(C)C)cccc1C(C)C)(C(=O)NCC1(c2ccccn2)CCCCC1)CC3 (single isomer, unassigned; (+)) | 17.7
3 | COc1cccc2[nH]c3c(c12)CC(NC(=O)Nc1c(C(C)C)cccc1C(C)C)(C(=O)NCC1(c2ccccn2)CCCCC1)CC3 (single isomer, unassigned; (-)) | 1970
4 | COc1cccc2[nH]c3c(c12)CC(NC(=O)Nc1c(C(C)C)cccc1C(C)C)(C(=O)NCC1(c2ccccn2)CCCCC1)CC3 (stereo in doubt; 20) | 132

tested on: HeLa; experiment: Cytotoxicity towards HeLa cells was determined; assay type: functional, cell-based; conditions: Homo sapiens

Row | Compound | IC50 [nM]
5 | COc1cccc2[nH]c3c(c12)CC(NC(=O)Nc1c(C(C)C)cccc1C(C)C)(C(=O)NCC1(c2ccccn2)CCCCC1)CC3 (single isomer, unassigned; (+)) | > 50000

target: T1, Neuromedin-B receptor; experiment: Affinity of [125I][D-Tyr0]-NMB to human Neuromedin B receptor expressed in HEK293 cells; assay type: cell-based; conditions: not given
Summary of the method: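 Whole-cell competition binding on HEK293 cells stably transfected with hNMBR, 1 · 10⁶ cells per well in DMEM. Incubation 1 h at room temperature with 150 pM ¹²⁵I-[D-Tyr0]NMB (2200 Ci/mmol). Bound and free ligand separated by filtration; bound counts read by scintillation counting.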

Row | Compound | IC50 [nM]
6 | Cc1cccc2[nH]c3c(c12)CC(NC(=O)Nc1c(C(C)C)cccc1C(C)C)(C(=O)NCC1(c2ccccn2)CCCCC1)CC3 (stereo not given) | 660
7 | CCNC(=O)NC1(C(=O)NCC2(c3ccccn3)CCCCC2)CCc2[nH]c3ccccc3c2C1 (stereo not given) | > 10000
8 | CC(C)c1cccc(C(C)C)c1NC(=O)NC1(C(=O)NCC2(c3ccccn3)CCCCC2)CCc2[nH]c3cc(Br)ccc3c2C1 (stereo not given) | 2140
9 | CC(C)c1cccc(C(C)C)c1NC(=O)NC1(C(=O)NCC2(c3ccc(Cl)cc3)CC2)CCc2[nH]c3ccccc3c2C1 (stereo not given) | > 10000
10 | CC(C)c1cccc(C(C)C)c1NC(=O)NC1(C(=O)NCC2(c3ccccn3)CCCCC2)CCc2[nH]c3cccc(C(F)(F)F)c3c2C1 (stereo not given) | 3660
11 | Cc1cc([N+](=O)[O-])ccc1NC(=O)NC1(C(=O)NCC2(c3ccccn3)CCCCC2)CCc2[nH]c3ccccc3c2C1 (stereo not given) | 620
12 | O=C(Nc1ccc([N+](=O)[O-])cc1)NC1(C(=O)NCC2(c3ccccn3)CCCCC2)CCc2[nH]c3ccccc3c2C1 (stereo not given) | 800
13 | CC(C)(CNC(=O)C1(NC(=O)Nc2ccc([N+](=O)[O-])cc2)CCc2[nH]c3ccccc3c2C1)c1ccccn1 (stereo not given) | 10000
14 | CC(C)c1cccc(C(C)C)c1NC(=O)NC1(C(=O)NCC2(c3ccccn3)CCCCC2)CCc2[nH]c3cccc([N+](=O)[O-])c3c2C1 (stereo not given) | > 10000
15 | O=C(Nc1ccc(C(F)(F)F)cc1)NC1(C(=O)NCC2(c3ccccn3)CCCCC2)CCc2[nH]c3ccccc3c2C1 (stereo not given) | 1110
16 | CCOC(=O)c1cc(NC(=O)NC2(C(=O)NCC3(c4ccccn4)CCCCC3)CCc3[nH]c4ccccc4c3C2)cc(C(=O)OCC)c1 (stereo not given) | 1850
17 | O=C(NC1CCCCC1)NC1(C(=O)NCC2(c3ccccn3)CCCCC2)CCc2[nH]c3ccccc3c2C1 (stereo not given) | 3920
18 | O=C(Nc1ccc([N+](=O)[O-])cc1)NC1(C(=O)NCC2(c3ccccn3)CCS(=O)(=O)CC2)CCc2[nH]c3ccccc3c2C1 (stereo not given) | > 10000
19 | CC(=O)c1cccc(NC(=O)NC2(C(=O)NCC3(c4ccccn4)CCCCC3)CCc3[nH]c4ccccc4c3C2)c1 (stereo not given) | 2270
20 | COc1ccccc1NC(=O)NC1(C(=O)NCC2(c3ccccn3)CCCCC2)CCc2[nH]c3ccccc3c2C1 (stereo not given) | 8720
21 | O=C(Nc1ccc(OC(F)(F)F)cc1)NC1(C(=O)NCC2(c3ccccn3)CCCCC2)CCc2[nH]c3ccccc3c2C1 (stereo not given) | 3040
22 | CC(C)c1cccc(C(C)C)c1NC(=O)NC1(C(=O)NCC2(c3ccccn3)CCCCC2)CCc2[nH]c3ccccc3c2C1 (stereo not given) | 320
23 | Cc1cccc(C)c1NC(=O)NC1(C(=O)NCC2(c3ccccn3)CCCCC2)CCc2[nH]c3ccccc3c2C1 (stereo not given) | 5490
24 | CC(C)c1cccc(C(C)C)c1NC(=O)NC1(C(=O)NCC2(c3ccccn3)CCCCC2)CCc2[nH]c3cccc(C(=O)O)c3c2C1 (stereo not given) | > 10000
25 | NC(=O)NC1(C(=O)NCC2(c3ccccn3)CCCCC2)CCc2[nH]c3ccccc3c2C1 (stereo not given) | > 10000
26 | CC(C)c1cccc(C(C)C)c1NC(=O)NC1(C(=O)NCC2(c3ccccn3)CCCCC2)CCc2[nH]c3cccc(OC(F)(F)F)c3c2C1 (stereo not given) | 1890
27 | CC(C)c1cccc(C(C)C)c1NC(=O)NC1(C(=O)NCC2(c3ccccn3)CC2)CCc2[nH]c3ccccc3c2C1 (stereo not given) | 3350
28 | O=C(Nc1ccc([N+](=O)[O-])cc1)NC1(C(=O)NCCc2ccccn2)CCc2[nH]c3ccccc3c2C1 (stereo not given) | > 10000
29 | CC(C)c1cccc(C(C)C)c1NC(=O)NC1(C(=O)NCC2(c3ccccn3)CCCCC2)CCc2[nH]c3cc(F)ccc3c2C1F (stereo not given) | 1010
30 | CC(C)c1cccc(C(C)C)c1NC(=O)NC1(C(=O)NCC(C)(C)c2ccccn2)CCc2[nH]c3ccccc3c2C1 (stereo not given) | 4150
31 | CC(C)c1cccc(C(C)C)c1NC(=O)N[C@@](C)(Cc1c[nH]c2ccccc12)C(=O)NCC1(c2ccccn2)CCCCC1 | 350
32 | COc1cccc2[nH]c3c(c12)CC(NC(=O)Nc1c(C(C)C)cccc1C(C)C)(C(=O)NCC1(c2ccccn2)CCCCC1)CC3 (single isomer, unassigned; (+)) | 29
33 | COc1cccc2[nH]c3c(c12)CC(NC(=O)Nc1c(C(C)C)cccc1C(C)C)(C(=O)NCC1(c2ccccn2)CCCCC1)CC3 (stereo in doubt; 20) | 250
34 | Cc1ccc2[nH]c3c(c2c1)C(C)C(NC(=O)Nc1c(C(C)C)cccc1C(C)C)(C(=O)NCC1(c2ccccn2)CCCCC1)CC3 (stereo in doubt; 22) | 700
35 | Cc1ccc2[nH]c3c(c2c1)C(C)C(NC(=O)Nc1c(C(C)C)cccc1C(C)C)(C(=O)NCC1(c2ccccn2)CCCCC1)CC3 (stereo in doubt; 23) | 790
